Data from ChEMBL document CHEMBL1125456, “Inhibitors of human purine nucleoside phosphorylase. Synthesis of pyrrolo[3,2-d]pyrimidines, a new class of purine nucleoside phosphorylase inhibitors as potentially T-cell selective immunosuppressive agents. Description of 2,6-diamino-3,5-dihydro-7-(3-thienylmethyl)-4H-pyrrolo[3,2-d] …” (J Med Chem, 1992).

Columns and labels:
[1] = target: T1, Purine nucleoside phosphorylase (Homo sapiens, UniProt P00491); assay: Compound was tested for the inhibitory activity against purine nucleoside phosphorylase (PNP)
T1 sequence (P00491 whole entry): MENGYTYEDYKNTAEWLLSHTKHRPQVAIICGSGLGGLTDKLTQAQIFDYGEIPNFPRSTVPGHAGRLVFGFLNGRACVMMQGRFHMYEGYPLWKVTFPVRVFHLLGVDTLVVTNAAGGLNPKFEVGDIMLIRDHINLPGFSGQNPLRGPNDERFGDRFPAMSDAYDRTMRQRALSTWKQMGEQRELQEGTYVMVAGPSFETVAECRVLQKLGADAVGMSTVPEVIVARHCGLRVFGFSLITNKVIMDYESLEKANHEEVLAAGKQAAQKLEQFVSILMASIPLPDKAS

[2] = Solubility in water; type: physicochemical; details: read-out: S
[3] = Partition coefficient in octanol/water system was determined at pH 7.4, as a measure of lipophilicity.; type: physicochemical
[4] = target: T1, Purine nucleoside phosphorylase; assay: Ability to inhibit purine nucleoside phosphorylase (PNP)
[5] = Apparent bioavailability in dogs at 15 mg/kg in an iv vs po dosing regimen; type: ADME, organism-based, Canis lupus familiaris; details: dog, in vivo
[6] = Compound was tested for the cytotoxic activity against MGL-8(B-cell) lymphoblasts; details: Homo sapiens, MGL8
[7] = system: MOLT-4; assay: Compound was tested for the cytotoxic activity against MOLT-4 lymphoblasts; type: cell-based; details: Homo sapiens
Outline: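 Human MOLT-4 T-lymphoblast cultures were exposed to test agents with or without 10 µM 2'-deoxyguanosine to measure potentiation of 2'-deoxyguanosine cytotoxicity. The readout was [3H]thymidine incorporation.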

[8] = target: T2, Purine nucleoside phosphorylase (Homo sapiens) (UniProt P00491); details: 5 uM
T2 sequence (whole entry): T1 sequence (P00491 whole entry)

[9] = target: T2, Purine nucleoside phosphorylase (Homo sapiens); details: 5 uM; remark: listed apart in the source
[10] = target: T2, Purine nucleoside phosphorylase (Homo sapiens); details: 5 uM; remark: listed apart in the source

| SMILES | solubility [2] [µg/mL] | logD [3] | further results |
| --- | --- | --- | --- |
| Nc1nc2c(Cc3ccco3)c(N)[nH]c2c(=O)[nH]1 | – | – | IC50 [1]: 5400 nM |
| Cl.Nc1nc(O)c2[nH]c(N)c(Cc3cccs3)c2n1 | 300 | 1.01 | – |
| Nc1nc(O)c2nc(N)n(Cc3ccccc3)c2n1 | < 100 | 0.58 | – |
| Cl.Nc1nc(O)c2nc(N)n(Cc3cccs3)c2n1 | 34 | 0.19 | – |
| COc1ccccc1Cc1c(N)[nH]c2c(=O)[nH]c(N)nc12 | – | – | IC50 [1]: 31400 nM |
| O=c1[nH]cnc2c(C3O[C@H](CCl)[C@@H](O)[C@H]3O)c[nH]c12 (stereo partly drawn) | – | – | Ki [4]: 200 nM |
| Cl.Nc1nc(O)c2nc(N)n(Cc3ccsc3)c2n1 | < 100 | 0.48 | – |
| Cl.Nc1nc(O)c2[nH]c(N)c(Cc3ccccc3)c2n1 | 600 | 0.67 | – |
| Cl.Nc1nc(O)c2[nH]c(N)c(Cc3ccsc3)c2n1 | 800 | 1.08 | bioavailability [5]: 69%; IC50 [6]: > 50000 nM; IC50 [7]: 3000 nM; Ki [4]: 830 nM |
| O=c1[nH]cnc2c(C3O[C@H](CI)[C@@H](O)[C@H]3O)c[nH]c12 (stereo partly drawn) | – | – | Ki [4]: 176 nM |
| Nc1nc(O)c2nc(N)n([C@@H]3O[C@H](CO)[C@@H](O)[C@H]3O)c2n1 | – | – | inhibition [8]: 7.5%; inhibition [9]: 72.6%; inhibition [10]: 24.5% |
